Source: ChEMBL document CHEMBL1811851, “Identification of a potent, state-dependent inhibitor of Nav1.7 with oral efficacy in the formalin model of persistent pain” (J Med Chem, 2011)
In brackets after ≈: the same amount, converted by molar mass.

Experiments:
LLC-PK1 [1] = assay: Apparent permeability of the compound from basolateral to apical direction in pig LLC-PK1 cells expressing human MDR1; type: ADME, cell-based, Sus scrofa
Summary of the method: (§1)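 MDR1-LLC-PK1 pig kidney cells expressing human MDR1; compound at 5 μM with 0.1% BSA; apparent permeability measured apical-to-basolateral and basolateral-to-apical.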

[2] = Aqueous solubility of the compound in SIF pH 6.8; type: physicochemical
LLC-PK1 [3] = assay: Apparent permeability of the compound from apical to basolateral direction in pig LLC-PK1 cells expressing human MDR1; type: ADME, cell-based, Sus scrofa; summary of the method: as §1
[4] = Aqueous solubility of the compound in PBS pH 7.4; type: physicochemical
[5] = AUC in Sprague-Dawley rat at 0.5 mg/kg, iv; type: ADME, organism-based; set-up: dose 0.5 mg/kg, route intravenous; conditions: plasma
Summary of the method: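 Male Sprague-Dawley rats dosed intravenously at 0.5 mg/kg in 0.5 mL/kg of 100% DMSO; pharmacokinetic parameters derived from plasma exposure.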

[6] = Aqueous solubility of the compound in 0.01 N HCl; type: physicochemical
[7] = Oral bioavailability in Sprague-Dawley rat at 2 mg/kg; type: ADME, organism-based; conditions: in vivo
Summary of the method: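 Male Sprague-Dawley rats; oral dose 2 mg/kg in 10 mL/kg vehicle (30% hydroxypropyl-β-cyclodextrin pH 2.2 with methanesulfonic acid, or 1% Tween 80/2% HPMC pH 2.2 with HCl), compared with 0.5 mg/kg iv in DMSO.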

Rattus norvegicus [8] = assay: Plasma concentration in Sprague-Dawley rat at 3 mg/kg, po by open-field test; type: ADME, organism-based; set-up: dose 3 mg/kg, route oral; conditions: in vivo
Summary of the method: (§2)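 Naive rats given oral doses of 3–30 mg/kg (n = 8 per dose), timed so recording began at the same post-dose interval as the formalin test; open-field photobeam beam breaks binned every 5 min and totalled; plasma drug measured; one-way ANOVA with Dunnett's versus vehicle.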

Rattus norvegicus [9] = assay: Plasma concentration in formalin-induced Sprague-Dawley rat at 3 mg/kg, po by open-field test; type: ADME, organism-based; set-up: dose 3 mg/kg, route oral; conditions: in vivo
Summary of the method: (§3)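 Rats dosed orally 2 h before formalin; plasma sampled right after the formalin test (3 h post-dose) for total drug concentration.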

Rattus norvegicus [10] = assay: Plasma concentration in formalin-induced Sprague-Dawley rat at 10 mg/kg, po by open-field test; type: ADME, organism-based; set-up: dose 10 mg/kg, route oral; conditions: in vivo; summary of the method: as §3
Rattus norvegicus [11] = assay: Plasma concentration in formalin-induced Sprague-Dawley rat at 20 mg/kg, po by open-field test; type: ADME, organism-based; set-up: dose 20 mg/kg, route oral; conditions: in vivo; summary of the method: as §3
Plasma = assay: Unbound plasma concentration in Sprague-Dawley rat at 3 mg/kg, po; type: ADME, organism-based; set-up: dose 3 mg/kg, route oral; conditions: in vivo
Rattus norvegicus [12] = assay: Plasma concentration in Sprague-Dawley rat at 30 mg/kg, po by open-field test; type: ADME, organism-based; set-up: dose 30 mg/kg, route oral; conditions: in vivo; summary of the method: as §2
Rattus norvegicus [13] = assay: Plasma concentration in Sprague-Dawley rat at 20 mg/kg, po by open-field test; type: ADME, organism-based; set-up: dose 20 mg/kg, route oral; conditions: in vivo; summary of the method: as §2
Rattus norvegicus [14] = assay: Plasma concentration in Sprague-Dawley rat at 10 mg/kg, po by open-field test; type: ADME, organism-based; set-up: dose 10 mg/kg, route oral; conditions: in vivo; summary of the method: as §2
Rattus norvegicus [15] = assay: Plasma concentration in formalin-induced Sprague-Dawley rat at 30 mg/kg, po by open-field test; type: ADME, organism-based; set-up: dose 30 mg/kg, route oral; conditions: in vivo; summary of the method: as §3

Row | SMILES | Papp (LLC-PK1 [1]) [×10⁻⁶ cm/s] | solubility [2] [µg/mL] | Papp (LLC-PK1 [3]) [×10⁻⁶ cm/s] | solubility [4] [µg/mL] | AUC [5] [ng·h/mL] | solubility [6] [µg/mL] | bioavailability [7] [%] | concentration (Rattus norvegicus [8]) [nM] | concentration (Rattus norvegicus [9]) [nM] | concentration (Rattus norvegicus [10]) [nM] | concentration (Rattus norvegicus [11]) [nM] | Cp(f) (Plasma) [nM] | concentration (Rattus norvegicus [12]) [nM] | concentration (Rattus norvegicus [13]) [nM] | concentration (Rattus norvegicus [14]) [nM] | concentration (Rattus norvegicus [15]) [nM]
1 | CC(=O)Nc1cccc(Nc2ncnc(N3CCC(OCc4ccccc4)CC3)n2)c1 | 22.2 | 86 (≈ 205 µM) | 22.2 | 15 (≈ 35.8 µM) |  | 157 (≈ 375 µM) | 19 |  |  |  |  |  |  |  |  | 
2 | CC(=O)Nc1cccc(Nc2ncnc(N3CCC(OCc4ccc(C(F)(F)F)cc4)CC3)n2)c1C |  |  |  |  |  |  | 27 |  |  |  |  |  |  |  |  | 
3 | CC(=O)Nc1cccc(Nc2ncnc(N3CCC(OCc4ccc(OC(F)(F)F)cc4)CC3)n2)c1C |  |  |  |  |  |  | 67 | 500 | 500 | 1400 | 3200 | 14 | 5400 | 2900 | 1400 | 4400

Further lines, results first:

Row | Papp (LLC-PK1 [1]) [×10⁻⁶ cm/s] | solubility [2] [µg/mL] | Papp (LLC-PK1 [3]) [×10⁻⁶ cm/s] | solubility [4] [µg/mL] | AUC [5] [ng·h/mL] | solubility [6] [µg/mL] | bioavailability [7] [%] | concentration (Rattus norvegicus [8]) [nM] | concentration (Rattus norvegicus [9]) [nM] | concentration (Rattus norvegicus [10]) [nM] | concentration (Rattus norvegicus [11]) [nM] | Cp(f) (Plasma) [nM] | concentration (Rattus norvegicus [12]) [nM] | concentration (Rattus norvegicus [13]) [nM] | concentration (Rattus norvegicus [14]) [nM] | concentration (Rattus norvegicus [15]) [nM] | SMILES
4 | 29.3 | 31 (≈ 86 µM) | 29.3 | 1 (≈ 2.77 µM) | 126 | 42 (≈ 117 µM) |  |  |  |  |  |  |  |  |  |  | CC(=O)Nc1cccc(Nc2ncnc(N3CCc4ccccc4C3)n2)c1
5 | 26.1 | 110 (≈ 272 µM) | 26.1 | 11 (≈ 27.2 µM) |  | > 200 | 52 |  |  |  |  |  |  |  |  |  | CC(=O)Nc1cccc(Nc2ncnc(N3CCC(Oc4ccccc4)CC3)n2)c1
